# Apaf1 activ: activators of human Apaf-1 apoptosome, primary screen, biochemical, DEVD-Rh110 fluorescence, uHTS; Apoptotic protease-activating factor 1 (Homo sapiens), O14727; Apaf-1 apoptosome caspase-3 activation; hits give low values; activity change, negative = activation, % at 20 µM; hit rate 0.31% among 330,000;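 active means activity change at or below -40% at 20 µM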
# Target sequence (O14727 whole entry, looked up): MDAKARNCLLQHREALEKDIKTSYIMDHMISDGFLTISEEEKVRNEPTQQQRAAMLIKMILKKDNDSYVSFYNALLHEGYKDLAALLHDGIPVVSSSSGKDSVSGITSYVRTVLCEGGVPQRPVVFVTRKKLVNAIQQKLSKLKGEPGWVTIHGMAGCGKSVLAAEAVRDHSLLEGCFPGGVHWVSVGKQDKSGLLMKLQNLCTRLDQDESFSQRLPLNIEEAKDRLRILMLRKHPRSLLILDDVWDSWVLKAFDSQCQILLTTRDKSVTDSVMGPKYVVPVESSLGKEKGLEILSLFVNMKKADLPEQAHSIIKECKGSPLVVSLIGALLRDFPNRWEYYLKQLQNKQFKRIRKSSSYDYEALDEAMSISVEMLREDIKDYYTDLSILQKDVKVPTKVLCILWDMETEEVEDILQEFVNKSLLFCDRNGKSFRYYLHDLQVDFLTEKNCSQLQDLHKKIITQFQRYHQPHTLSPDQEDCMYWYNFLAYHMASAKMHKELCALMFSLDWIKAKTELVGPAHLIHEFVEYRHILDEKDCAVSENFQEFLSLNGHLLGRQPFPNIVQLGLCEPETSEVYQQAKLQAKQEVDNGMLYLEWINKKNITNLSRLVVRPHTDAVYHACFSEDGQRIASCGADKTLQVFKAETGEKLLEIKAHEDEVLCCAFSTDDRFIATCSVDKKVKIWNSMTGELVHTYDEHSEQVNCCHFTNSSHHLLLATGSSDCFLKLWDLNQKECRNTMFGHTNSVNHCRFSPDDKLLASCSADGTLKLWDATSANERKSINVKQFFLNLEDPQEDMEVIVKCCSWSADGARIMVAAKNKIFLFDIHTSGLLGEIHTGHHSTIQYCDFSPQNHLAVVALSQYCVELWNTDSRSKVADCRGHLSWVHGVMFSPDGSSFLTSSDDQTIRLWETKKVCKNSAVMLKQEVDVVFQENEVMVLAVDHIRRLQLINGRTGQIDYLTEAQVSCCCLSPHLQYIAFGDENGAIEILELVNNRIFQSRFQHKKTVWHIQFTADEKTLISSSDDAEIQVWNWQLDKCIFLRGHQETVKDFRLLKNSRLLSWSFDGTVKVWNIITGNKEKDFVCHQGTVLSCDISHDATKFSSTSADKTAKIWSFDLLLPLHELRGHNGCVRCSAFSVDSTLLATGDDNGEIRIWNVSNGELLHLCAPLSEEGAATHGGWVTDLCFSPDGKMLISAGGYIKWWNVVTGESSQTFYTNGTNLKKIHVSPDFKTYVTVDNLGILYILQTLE
#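 Material: biochemical Apaf-1 apoptosome reconstitution; Medium: 20 mM HEPES buffer, pH 7.5, containing CHAPS and BSA; Reagent: dATP, cytochrome c, and (Z-DEVD)2-Rh110 caspase-3 substrate; Times: 30 min preincubation, 50 min reaction, room temperature; Signal: Rh110 fluorescence, excitation 480 nm, emission 540 nm; Measure: Caspase-3 activity via Apaf-1.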
# Rh110 act interf: Rh110 fluorescence interference by putative Apaf-1 activators, confirmation, artefact control for Apaf-1 activator project, biochemical, 20 µM. shares compounds with Apaf1 activ. quenched caspase reaction, Ex480/Em540. fluorescence interference (activity change), % at 20 µM, hits read low. 980 tested, under 10 active. AID 504616, 2011;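 active means mean activity change at or below -40% when tested at 20 µM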
# Apaf-1 act conf2: Apaf-1 activators, single-dose retest, confirmation, biochemical, fluorescence, DEVD-Rh110, 20 µM; shares compounds with Apaf1 activ; reconstituted apoptosome caspase-3 activity; hits give low values; activity change, negative = activation, % at 20 µM; hit rate 5% among 980; AID 504617, 2011;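 active means mean activity change at or below -40%, meaning activation of 40% or more, at 20 µM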
# Fluor interf act: fluorescence interference of Apaf-1 activator hits, dose response, artefact control for Apaf-1 activator project | 55 tested, under 10 active | fluorescence interference counterscreen, Apaf-1 activator assay | shares compounds with Apaf1 activ | EC50, µM; call rule not given here
# An asterisk follows results filed as active; x = no result shown. The list is a sample of the results.
SMILES,Apaf1 activ,Rh110 act interf,Apaf-1 act conf2,others
COc1cc([N+](=O)[O-])ccc1NC(=O)COC(=O)c1ccc(NC(N)=O)cc1,-44*,-1,-43*,Fluor interf act=>100
C[C@@H]1CN([C@H](C)CO)C(=O)Cc2cc(NS(=O)(=O)c3ccc(Cl)cc3)ccc2O[C@H]1CN(C)Cc1ccc(C(F)(F)F)cc1,41,x,x,
NC1=NC(c2ccc(Cl)cc2)C(C(=O)c2ccccc2)N1 (configuration not stated),-470*,3,15,
COc1ccc(S(=O)(=O)Oc2ccc3cccc(N)c3c2)cc1,88,x,x,
Cc1cc(-c2ccccc2C(=O)NC2CCCCC2)on1,-149*,9,8,
COC(=O)c1ccccc1NC(=O)CN1C(=O)CSC1=O,-48*,-6,8,
Oc1ccc2ccccc2c1CN1CCN(c2ccccc2F)CC1,-319*,-3,6,
FC(F)(F)c1cc(CO[C@@H]2CCCN[C@@H]2c2ccccc2)cc(C(F)(F)F)c1,47,x,x,
COC(=O)c1nn(-c2ccc(OC)cc2)c(=O)cc1NN,42,x,x,
Cc1ccc(C(=O)N/C(=C\c2ccc(-c3ccccc3[N+](=O)[O-])o2)C(=O)NCCN(C)C)cc1,53,x,x,
N#Cc1ccsc1NC(=O)c1ccc(Cl)c([N+](=O)[O-])c1,48,x,x,
O=C1/C(=N\S(=O)(=O)c2cccs2)C([n+]2ccc(CCCc3ccccc3)cc2)=C([O-])c2ccccc21,46,x,x,
O=C1CCNc2cc3ccccc3cc21,62,x,x,
CC1=NN(c2ccccc2)C(=O)/C1=C/c1cc2cc(C)ccc2nc1N1CCCCC1,94,x,x,
CCCCCNC(=O)c1cn(CC)c2cc(N3CCN(C)CC3)c(F)cc2c1=O,-72*,5,14,
Cc1c(CCOC(=O)CC23CC4CC(CC(C4)C2)C3)sc[n+]1CC(=O)c1ccc(Br)cc1,49,x,x,
CCCCOc1ccc(C(=O)NCC(=O)NCC(c2cccs2)N2CCOCC2)cc1 (configuration not stated),41,x,x,
C=CCC[C@@H](Cc1ccc(F)cc1)C(=O)OC[C@@H]1CCCN1C(=O)[C@@H](CC=C)CC(=O)N(CCO)Cc1ccccc1,48,x,x,
Cc1ccccc1-c1cc2c(nn1)-c1ccccc1C2=O,97,x,x,
CC(=O)c1cc(O)c2ccccc2c1O,58,x,x,
Cc1cccc(OCC(O)Cn2c(=N)n(Cc3ccccc3)c3ccccc32)c1 (configuration not stated),58,x,x,
CCCCCCSc1cc(-c2nc3ccc(C)cn3c2NCCCC)ccc1OC,46,x,x,
C/C(=C\C(=O)c1ccc(Br)cc1)NCc1ccccc1,-235*,9,21,
Nc1cccc2nsnc12,68,x,x,
CN(C)c1cccc2c1c(NS(=O)(=O)c1cn(C)cn1)nn2C,62,x,x,
SMILES,Apaf1 activ,Rh110 act interf,Apaf-1 act conf2,others
CN(C)Cc1c(C(=O)N/N=C/c2cccc(OCc3c(F)cccc3Cl)c2)nnn1-c1nonc1N,-96*,-4,11,
O=C1CCCC/C1=C\Nc1ccc(Cl)cn1,-73*,9,17,
CSc1ccc(CN(C)C(=O)CSCC(=O)Nc2cc(C)on2)cc1,48,x,x,
CC(=O)Nc1ccc(NC2=C/C(=N/S(=O)(=O)c3cccs3)c3ccccc3C2=O)cc1,90,x,x,
CCN(CC)CCOC(=O)c1ccc(N/C=C(/C#N)c2nc(-c3ccc(OC)c(OC)c3)cs2)cc1,55,x,x,
CCOC(=O)C(C(=O)OCC)c1cc(Br)c2noc3c2c1C(=O)c1ccccc1-3,89,x,x,
O=C(Cn1cc(S(=O)(=O)Cc2ccccc2)c2ccccc21)N1CCOCC1,-233*,6,4,
COc1ccc(C(C(=O)NC2CCCC2)N(Cc2ccc(F)cc2)C(=O)c2ccn[nH]2)cc1OC (configuration not stated),-105*,-5,10,
Cc1cccc(NC(=O)NC2CCCc3ccccc32)c1 (configuration not stated),-379*,1,0,
Cc1c(C)n(CC(O)CN2CCN(C)CC2)c2ccccc12 (configuration not stated),-67*,8,18,
CSc1ncc(CN2CCc3c([nH]c4ccccc34)C2c2cccc(O)c2)cn1 (configuration not stated),-158*,-4,14,
NC(=O)C1CCN(C(=O)COc2cccc3ccccc23)CC1,-195*,14,10,
CN1CCN(c2ccc(NC(=O)c3ccc(-c4ccc(Cl)cc4)o3)cc2)CC1,65,x,x,
c1ccc2c(-c3ccc(OCCN4CCCCC4)cc3)c(-c3ccsc3)sc2c1,59,x,x,
Cc1ccc(S(=O)(=O)N(C)c2ccccc2C(=O)NC2CCCC2)cc1,-59*,4,14,
CCCCCCOc1ccc(/C(C)=N/NC2=NCCN2)cc1[N+](=O)[O-],54,x,x,
CCN(CC)CCOC(=O)c1ccc(N/C=C(/C#N)c2nc(-c3cccc(OC)c3)cs2)cc1,55,x,x,
COc1cc([N+](=O)[O-])c2ncsc2c1,-59*,-1,8,
Oc1ccc(/C=N/N2CCCCC2)c(O)c1O,70,x,x,
CN(CCC#N)C(=O)COC(=O)c1cc(Cl)cc(Cl)c1N,-63*,11,17,
COc1cccc(CNc2cccc3cccnc23)c1O,71,x,x,
O=C(c1cccs1)[C@@H]1[C@@H]2C(=O)N(Cc3ccc4c(c3)OCO4)C(=O)[C@@H]2C2c3ccccc3C=CN21 (some centres not stated),82,x,x,
C(=Nc1cccc2c(N=Cc3ccco3)cccc12)c1ccco1,92,x,x,
CC(=O)c1ccc(-n2ccc(=O)cc2)cc1,-494*,11,11,
O=C1NC2=C(CCc3ccccc32)C(c2ccccc2)N1 (configuration not stated),91,x,x,
SMILES,Apaf1 activ,Rh110 act interf,Apaf-1 act conf2,others
COc1ccc(S(N)(=O)=O)cc1-c1nnc2c3ccccc3c(C)nn12,-54*,14,13,
O=C(N/N=C/c1ccc(-c2ccccc2[N+](=O)[O-])o1)c1cncc(Br)c1,81,x,x,
CN(C)CCC(c1ccc(Cl)cc1)c1ccccn1 (configuration not stated),-9,x,x,
Cc1cccc(NC(=O)CC2Nc3cccc4cccc(c34)NC2=O)c1 (configuration not stated),71,x,x,
Cc1ccc(-n2nnnc2SCC(=O)N2CCNC2=O)cc1C,-448*,9,9,
COc1ccccc1N1CCN(C(c2cccs2)C(C)NS(=O)(=O)c2ccccc2)CC1 (configuration not stated),55,x,x,
CC(C)(C)NC(=O)[C@@H]1C[C@@H]2CCCC[C@@H]2CN1C[C@@H](O)[C@H](Cc1ccccc1)NC(=O)[C@H](CC(N)=O)NC(=O)c1ccc2ccccc2n1,35,x,x,
COc1cccc(-c2sc3ccc(OC)cc3c2-c2ccc(OCCN(C)C)cc2)c1,75,x,x,
CC(C)c1ccc(S(=O)(=O)/N=C2/C=CC(=O)c3ccccc32)cc1,72,x,x,
CCN(CC)CCn1c2c(c(SCC(=O)Nc3nccs3)nc1=O)CCCC2,-50*,-4,10,

# High-throughput results: PubChem, Sanford-Burnham Center for Chemical Genomics
